# This is a sample that favours compounds with a hit; in the whole collection about 4.9% have one here.
# NF-kB expr up – raises NF-kB expression in human neuronal cells. fold change at 12.5 µM. AID 1239. NF-kB reporter expression; hits give high values. actives 1.6% (n = 190,000); in the data active = fold change above about 3.3
# STAT1 blocker – reduces IFN-gamma driven STAT1 reporter signal. NIH 3T3 STAT1-luciferase reporter, luminescence. inhibition, % at 5.5 µM. actives 0.35% (n = 200,000);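 active = inhibition above a set limit, the mean inhibition across all tested compounds plus 3 SD, cut at about 34% in these data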;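 also: 0% = IFN-gamma with DMSO and 100% = IFN-gamma with 300 µM nifuroxazide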
# STAT3 blocker – STAT3 signaling inhibition. U3A cells, IL-6 STAT3-luciferase reporter, luminescence; host cell line lacks STAT1. inhibition, % at 5.5 µM. actives 0.89% (n = 190,000);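 active = inhibition above the mean inhibition across all screened compounds plus 3 SD, cut at about 44% in these data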;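 also: 0% = DMSO only wells and 100% = 100 µM nifuroxazide control wells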
# STAT1 act – activators of IFN-gamma induced STAT1 signaling | activation (% of control), % at 5.5 µM | actives 2.6% (n = 200,000) | NIH 3T3 STAT1-luciferase reporter, luminescence; 100% = IFN-gamma alone, no compound;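 active = activation above the screen-wide mean activation plus 3 SD, cut at about 130% in these data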;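 also: raw ratio to IFN-gamma control signal so 100% means no change and 0% no light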
# STAT3 activator – activators of IL-6 induced STAT3 signaling; U3A cells, IL-6 STAT3-luciferase reporter, luminescence; 100% = signal with IL-6 EC80 alone; activation (% of control), % at 5.6 µM; actives 0.91% (n = 190,000); AID 871;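 active = activation above the screen-wide mean of compound activation plus 3 SD, cut at about 130% in these data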;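 also: 0% = background luminescence of wells with medium and substrate only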
#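 system = STAT3-luciferase reporter U3A cells | reagent = IL-6 stimulus at 33 ng/mL final | timing = 1 h compound pre-exposure, 6 h IL-6 stimulation, 37 °C | measured by = luminescence | evaluation = % activation versus median of IL-6-stimulated wells | control set = IL-6-only wells as 100% reference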
# APP 5'UTR act – APP 5'UTR luciferase reporter activation | SH-SY5Y APP 5'UTR luciferase reporter, luminescence; zero percent = DMSO vehicle wells | activation, % at 2 µM | actives 1% (n = 190,000);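 active = activation above a set limit, based on mean plus 3 SD of controls, cut at about 140% in these data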
# * = called active by the depositor; . = no result shown.
SMILES,NF-kB expr up,STAT1 blocker,STAT3 blocker,STAT1 act,STAT3 activator,APP 5'UTR act
COc1ccc(C(=O)C[n+]2cn(C(F)F)c3ccccc32)c(F)c1,1.5,-35,-5,130*,110,-4
CCOc1ccc(C(=O)NCc2ccccn2)cc1,1.5,-5,-2,106,107,1
O=C(CCCOc1ccccc1)N1CCN(c2ccccn2)CC1,2.9,-26,5,129*,98,153*
COc1ccc2c(c1)NC(c1cc(Cl)cc(Cl)c1O)c1cccn1-2 (configuration not stated),3.7*,-1,-3,99,108,9
COC(=O)c1sccc1NC(=O)c1csc(C)c1,0.96,-1,-38,101,136*,1
CC1(C)N=C(N)N=C(N)N1c1ccccc1,3.8*,-3,0,103,102,-6
O=C(NC1CC1)C1CCN(C2CCN(C(=O)/C=C/c3ccc(F)cc3)CC2)CC1,.,2,10,96,96,9
Cc1cnc(NC(=O)c2cccc(S(=O)(=O)N3CC(C)OC(C)C3)c2)s1 (configuration not stated),1.1,2,11,96,94,-4
COc1ccc(S(=O)(=O)N2Cc3ccccc3CC2C(=O)Nc2nccs2)cc1OC (configuration not stated),1.4,-17,-30,116,130,163*
CCOC(=O)c1cnc(SCc2ccc(C)cc2)nc1N,2.2,-48,-10,140*,111,18
CCN(CC)S(=O)(=O)c1cc(OC)c(Cl)cc1OC,0.89,-5,9,102,97,13
COc1ccc(C(=O)NC(C(=O)NCCc2ccc3c(c2)OCCO3)C(C)C)cc1 (configuration not stated),1.2,-2,2,101,102,7
CNC(=S)N/N=C/c1ccc(OCC(=O)Nc2c(C)cc(C)cc2C)c(OC)c1,0.43,0,-38,100,126,9
COC(=O)c1ccsc1NC(=O)c1ccccc1,1.1,-9,14,109,92,-12
CCC(=O)Nc1ccc(C(=O)OCc2ccccc2)cc1,1.3,-35,4,132*,98,24
CCSc1nnc(NC(=O)c2ccc3c(c2)OCO3)s1,3.4*,-20,19,118,87,53
COc1ccc(N=CC2=C(O)CCCC2=O)cc1,1.7,-39,10,136*,96,-2
Cc1ccc(NC(=O)C2OCCc3ccccc32)cc1Cl (configuration not stated),.,-8,19,108,88,20
C=C(C)C1CC=C(C)/C(=N/NC(=O)c2ccccc2[N+](=O)[O-])C1 (configuration not stated),1.1,14,15,87,92,14
CSc1ccc(/C=C/c2ccc3cccc(O)c3n2)cc1,6.2*,-7,15,106,89,173*
COc1ccc(CNC(=O)CCS(=O)(=O)Cc2cccc(Cl)c2)c(OC)c1,1.1,7,28,93,84,16
Cc1ccc(Cl)cc1NC(=O)COC(=O)c1ccc(N2CCCC2)c([N+](=O)[O-])c1,0.95,5,-2,95,100,17
CC(=O)Nc1cc2c(cc1C(=O)c1ccc(C)cc1)OCCO2,1.2,-7,-11,110,112,-19
CC(=O)Nc1cccc(C(=O)N/N=C/c2ccccc2F)c1,2.7,-48,-3,143*,101,47
Cc1ccc(NC(=O)CCCN2C(=S)NC(C)(C)CC2C)cc1 (configuration not stated),0.97,0,4,98,98,23
SMILES,NF-kB expr up,STAT1 blocker,STAT3 blocker,STAT1 act,STAT3 activator,APP 5'UTR act
COc1ccccc1C(=O)NC(=Nc1nc2ccccc2o1)NC(=O)c1ccccc1OC,0.48,-1,-41,99,136*,2
CC(C)CC1c2[nH]c3ccccc3c2CCN1CCCn1cccn1 (configuration not stated),0.75,8,-31,91,133*,2
Cc1ccc(Nc2nc(CSc3nnc(-c4ccc(F)cc4)n3C)cs2)cc1,1.1,6,7,94,96,21
Cc1cc(N)n2ncc(-c3cccc(Br)c3)c2n1,2.1,-46,-16,142*,115,96
Cc1ccc(-c2csc(N/N=C/C=C/c3ccccc3)n2)cc1,1.2,-12,16,111,90,6
CC(C)(C)c1cc(C(=O)N2CCN(c3ncccn3)CC2)ccn1,4.8*,8,10,96,93,4
O=C(Oc1ccc(Br)cc1C(=O)/C=C/c1ccccc1F)c1ccco1,.,-1,-39,101,140*,9
